Source: ChEMBL document CHEMBL1143139, “Structure-activity studies on splitomicin derivatives as sirtuin inhibitors and computational prediction of binding mode” (J Med Chem, 2008)
Calls of active or inactive are those of the source. The calls are words filed in the database; no cut-off is given here.

The molecules below were run on MCF7 (assay: Induction of tubulin hyperacetylation in human MCF7 cells at 100 uM by Western blot).
Assay type: functional, cell-based
Procedure, shortened: (§1)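 MCF-7 cells seeded at 500000/well, treated 24 h later with compound or DMSO for 8 h at 37 °C. PBS-washed cells lysed in Tris-HCl pH 7.5, EDTA, NaCl, 0.5% NP-40 plus protease inhibitors. Protein quantified by BCA before Western blotting.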

| SMILES | Activity |
| --- | --- |
| Cc1ccc(C2CC(=O)Oc3ccc4cc(Br)ccc4c32)cc1 (stereo not drawn) | Active |
| Cc1ccc([C@H]2CC(=O)Oc3ccc4cc(C)ccc4c32)cc1 | Active |

The molecules below were run on MCF7 (assay: Growth inhibition of human MCF7 cells at 500 uM by MTT assay).
Assay type: functional
Procedure, shortened: (§2)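 MCF-7 cells in RPMI-1640 with 10% FBS, L-glutamine and penicillin/streptomycin at 37 °C, 5% CO2; 5000 cells/well, compound or DMSO vehicle added 24 h after seeding, then 72 h exposure.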

| SMILES | Inhibition |
| --- | --- |
| Cc1ccc([C@@H]2CC(=O)Oc3ccc4cc(C)ccc4c32)cc1 | 74% |
| Cc1ccc2c3c(ccc2c1)OC(=O)CC3c1cccc(C(N)=O)c1 (stereo not drawn) | 64% |
| O=C1CC(c2ccccc2)c2c(ccc3cc(-c4ccccc4)ccc23)O1 (stereo not drawn) | 57% |

These molecules were tested on MCF7 (assay: Antiproliferative activity against human MCF7 cells by MTT assay).
Assay type: functional
Procedure, shortened: as §2

| SMILES | GI50 |
| --- | --- |
| Cc1ccc(C2CC(=O)Oc3ccc4cc(C)ccc4c32)cc1 (stereo not drawn) | 99 µM |
| Cc1ccc(C2CC(=O)Oc3ccc4cc(Br)ccc4c32)cc1 (stereo not drawn) | 43 µM |
| Cc1ccc([C@H]2CC(=O)Oc3ccc4cc(C)ccc4c32)cc1 | 84 µM |

What follows are molecules tested against T1, NAD-dependent protein deacetylase sirtuin-2 (Homo sapiens) (UniProt Q8IXJ6) (assay: Inhibition of human recombinant Sirt2 expressed in Escherichia coli BL21 at 20 uM by fluorescent deacetylase assay).
T1 sequence (whole entry): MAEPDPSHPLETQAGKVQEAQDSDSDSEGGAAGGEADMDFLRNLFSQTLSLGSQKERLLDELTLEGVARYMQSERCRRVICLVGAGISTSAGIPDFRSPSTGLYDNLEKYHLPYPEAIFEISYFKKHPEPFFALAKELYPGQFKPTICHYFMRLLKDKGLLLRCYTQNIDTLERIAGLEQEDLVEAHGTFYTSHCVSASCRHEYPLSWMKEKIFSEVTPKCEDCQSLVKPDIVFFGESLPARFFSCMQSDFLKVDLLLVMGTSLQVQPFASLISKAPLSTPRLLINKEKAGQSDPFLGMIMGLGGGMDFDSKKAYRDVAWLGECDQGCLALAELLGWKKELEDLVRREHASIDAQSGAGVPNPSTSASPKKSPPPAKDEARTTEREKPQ
Procedure, shortened: (§3)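 Full-length human Sirt2, N-terminal His6 tag, expressed in E. coli BL21 (IPTG 0.1 mM, 2 h). 60 µL reaction with fluorescent acetyl-lysine substrate ZMAL 10.5 µM, NAD+ 500 µM, inhibitor from DMSO stock, 4 h at 37 °C. Deacetylated product developed by tryptic digest; fluorescence at ex 390/em 460 nm. Inhibition calculated versus no-inhibitor control; at least duplicate.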

| SMILES | inhibition | Activity |
| --- | --- | --- |
| CC(=O)Nc1cccc(-c2ccc3c4c(ccc3c2)OC(=O)CC4c2ccccc2)c1 (stereo not drawn) | 22.2% | – |
| O=C1CC(c2ccccc2)c2c(ccc3cc(-c4cccc(O)c4)ccc23)O1 (stereo not drawn) | 37.5% | – |
| Cc1ccc2c3c(ccc2c1)OC(=O)CC3c1cccc(O)c1 (stereo not drawn) | 15.4% | – |
| COc1cc(C2CC(=O)Oc3ccc4cc(Br)ccc4c32)ccc1C (stereo not drawn) | 6.3% | – |
| CC(C)(C)c1ccc(C2CC(=O)Oc3ccc4cc(Br)ccc4c32)cc1 (stereo not drawn) | 46.8% | – |
| O=C1CC(c2ccccc2)c2c(ccc3cc(-c4ccc(-c5ccccc5)cc4)ccc23)O1 (stereo not drawn) | 20.6% | – |
| COc1cc(C2CC(=O)Oc3ccc4cc(C)ccc4c32)ccc1C (stereo not drawn) | 9.2% | – |
| O=C1CC(c2ccccc2)c2c(ccc3cc(-c4cccnc4)ccc23)O1 (stereo not drawn) | 18.4% | – |
| O=C1CC(c2ccccc2)c2c(ccc3cc(-c4ccc5ccccc5c4)ccc23)O1 (stereo not drawn) | 15.1% | – |
| O=C1CCc2c(ccc3cc(Br)ccc23)O1 | – | inactive |
| CC(=O)Nc1cccc(C2CC(=O)Oc3ccc4cc(C)ccc4c32)c1 (stereo not drawn) | 17.1% | – |
| COc1ccccc1C1CC(=O)Oc2ccc3cc(Br)ccc3c21 (stereo not drawn) | 17.4% | – |
| O=C1CC(c2ccc(Cl)c(Cl)c2)c2c(ccc3cc(Br)ccc23)O1 (stereo not drawn) | 42.3% | – |

Next, values leading:

| inhibition | Activity | SMILES |
| --- | --- | --- |
| 24% | – | CC(=O)c1ccc2c3c(ccc2c1)OC(=O)CC3c1ccccc1 (stereo not drawn) |
| 26.7% | – | Cc1ccc2c3c(ccc2c1)OC(=O)CC3c1ccc(Cl)cc1 (stereo not drawn) |
| – | inactive | O=C1CC(c2cccnc2)c2c(ccc3ccccc23)N1 (stereo not drawn) |
| 28.3% | – | Cc1ccc2c3c(ccc2c1)OC(=O)CC3c1ccc(-c2ccccc2)cc1 (stereo not drawn) |
| 21.8% | – | O=C1CC(c2ccccc2)c2c(ccc3cc(O)ccc23)O1 (stereo not drawn) |
| 28.5% | – | O=C1CC(c2ccc(Cl)cc2)c2c(ccc3cc(Br)ccc23)O1 (stereo not drawn) |

These molecules were tested against T2, NAD-dependent protein deacetylase sirtuin-2 (Homo sapiens, UniProt Q8IXJ6) (assay: Inhibition of human recombinant Sirt2 expressed in Escherichia coli BL21 by fluorescent deacetylase assay).
T2 sequence (Q8IXJ6 whole entry): T1 sequence (whole entry)

| SMILES | IC50 |
| --- | --- |
| Cc1ccc2c3c(ccc2c1)OC(=O)CC3c1ccc(C)c(F)c1 (stereo not drawn) | 3.4 µM |
| O=C1CC(c2cccc(F)c2)c2c(ccc3cc(Br)ccc23)O1 (stereo not drawn) | 3.2 µM |
| Cc1ccc2c3c(ccc2c1)OC(=O)CC3c1cccc(C#N)c1 (stereo not drawn) | 3.1 µM |
| Cc1ccc(C2CC(=O)Oc3ccc4cc(Br)ccc4c32)cc1Cl (stereo not drawn) | 2.3 µM |
| O=C1CC(c2cccc(Br)c2)c2c(ccc3cc(Br)ccc23)O1 (stereo not drawn) | 10.1 µM |
| COc1cccc(C2CC(=O)Oc3ccc4cc(Br)ccc4c32)c1 (stereo not drawn) | 2.3 µM |
| Cc1ccc(C2CC(=O)Oc3ccc4cc(Br)ccc4c32)cc1 (stereo not drawn) | 1.5 µM |
| O=C1CC(c2ccc(F)c(F)c2)c2c(ccc3cc(Br)ccc23)O1 (stereo not drawn) | 19.7 µM |
| Cc1ccc2c3c(ccc2c1)OC(=O)CC3c1cccc(C(N)=O)c1 (stereo not drawn) | 20 µM |
| Cc1ccc2c3c(ccc2c1)OC(=O)CC3c1cccc(Br)c1 (stereo not drawn) | 9.8 µM |
| Cc1cccc(C2CC(=O)Oc3ccc4cc(C)ccc4c32)c1 (stereo not drawn) | 4.4 µM |
| COc1ccc(C2CC(=O)Oc3ccc4cc(Br)ccc4c32)cc1 (stereo not drawn) | 5.4 µM |
| Cc1ccc(C2CC(=O)Oc3ccc4cc(Br)ccc4c32)cc1F (stereo not drawn) | 2 µM |

Continued, values first:

| IC50 | SMILES |
| --- | --- |
| 10.6 µM | Cc1ccc2c3c(ccc2c1)OC(=O)CC3c1ccccc1 (stereo not drawn) |
| 5.2 µM | O=C1CC(c2ccccc2)c2c(ccc3cc(Br)ccc23)O1 (stereo not drawn) |
| 1.5 µM | Cc1ccc(C2CC(=O)Oc3ccc4cc(C)ccc4c32)cc1 (stereo not drawn) |
| 6.4 µM | O=C1CC(c2ccccc2)c2c(ccc3cc(Br)ccc23)N1 (stereo not drawn) |
| 19.5 µM | O=C1CC(c2ccccc2)c2c(ccc3cc(I)ccc23)O1 (stereo not drawn) |
| 7.9 µM | O=C1CC(c2ccc(F)cc2)c2c(ccc3cc(Br)ccc23)O1 (stereo not drawn) |
| 3.4 µM | Cc1ccc2c3c(ccc2c1)OC(=O)C[C@@H]3c1ccccc1 |
| 1 µM | Cc1ccc([C@H]2CC(=O)Oc3ccc4cc(C)ccc4c32)cc1 |

What follows are molecules tested against T1, NAD-dependent protein deacetylase sirtuin-2 (Homo sapiens) (assay: Inhibition of human recombinant Sirt2 expressed in Escherichia coli BL21 at 40 uM by fluorescent deacetylase assay).
Procedure, shortened: as §3

| SMILES | Activity | inhibition |
| --- | --- | --- |
| O=C1CC(c2ccccc2)c2c(cc(Br)c3cc(Br)ccc23)O1 (stereo not drawn) | – | 9.6% |
| O=C1CC(c2ccccc2)c2c(ccc3cc(-c4ccccc4)ccc23)O1 (stereo not drawn) | – | 26.2% |
| O=C1CC(Cc2ccccc2)c2c(ccc3cc(Br)ccc23)O1 (stereo not drawn) | – | 21.1% |

More lines, now with the values ahead:

| Activity | inhibition | SMILES |
| --- | --- | --- |
| inactive | – | NC(=O)c1ccc2c3c(ccc2c1)OC(=O)CC3c1ccccc1 (stereo not drawn) |
| – | 25.6% | CCc1ccc2c3c(ccc2c1)OC(=O)CC3c1ccccc1 (stereo not drawn) |
| – | 31.5% | O=C1CC(c2ccccc2)c2c(ccc3ccccc23)N1 (stereo not drawn) |
| – | 4.2% | O=C1CC(c2ccc(-c3ccccc3)cc2)c2c(ccc3ccccc23)N1 (stereo not drawn) |
| inactive | – | COc1ccc2ccc3c(c2c1)C(c1ccccc1)CC(=O)O3 (stereo not drawn) |
| – | 49.1% | O=C1CC(c2ccccc2)c2c(ccc3ccccc23)O1 (stereo not drawn) |
| – | 16.9% | O=C1CC(c2ccc(F)cc2)c2c(ccc3ccccc23)N1 (stereo not drawn) |
| – | 25.9% | N#Cc1ccc2c3c(ccc2c1)OC(=O)CC3c1ccccc1 (stereo not drawn) |

These molecules were tested on MCF7 (assay: Induction of tubulin hyperacetylation in human MCF7 cells at 10 uM by Western blot).
Assay type: functional, cell-based
Procedure, shortened: as §1

| SMILES | Activity |
| --- | --- |
| NC(=O)[C@H]1CCCCc2c1[nH]c1ccc(Cl)cc21 | Active |
| O=C(CCCCCCC(=O)Nc1ccccc1)NO | Active |

The molecules below were run against T1, NAD-dependent protein deacetylase sirtuin-2 (Homo sapiens) (assay: Inhibition of human recombinant Sirt2 expressed in Escherichia coli BL21 at 100 uM by fluorescent deacetylase assay).
Procedure, shortened: as §3

| SMILES | inhibition |
| --- | --- |
| Cc1ccc2c3c(ccc2c1)OC(=O)C[C@H]3c1ccccc1 | 41.8% |
| Cc1ccc([C@@H]2CC(=O)Oc3ccc4cc(C)ccc4c32)cc1 | 35.1% |
